Published values collected from several papers.
DYRK1B: Dual specificity tyrosine-phosphorylation-regulated kinase 1B (DYRK1B, Homo sapiens, UniProt Q9Y463)
PTGS2: Prostaglandin G/H synthase 2 (PTGS2, Homo sapiens, UniProt P35354)
NUAK1: NUAK family SNF1-like kinase 1 (NUAK1, Homo sapiens, UniProt O60285)
DYRK3: Dual specificity tyrosine-phosphorylation-regulated kinase 3 (DYRK3, Homo sapiens, UniProt O43781)
CREBBP bromodomain: CREB-binding protein, bromodomain (CREBBP, Homo sapiens, UniProt Q92793)
BRWD1 BD2: Bromodomain and WD repeat-containing protein 1, BD2 (BRWD1, Homo sapiens, UniProt Q9NSI6)

Structure (SMILES)	target	assay	system	setting	quantity	result
Nc1ncnc2occ(-c3ccc(NC(=O)Nc4cc(C(F)(F)F)ccc4F)cc3)c12	Mitogen-activated protein kinase kinase kinase 15 (MAP3K15, Homo sapiens, UniProt Q6ZN16)	cell-free assay, inhibitor	–	20 µM	remaining signal	39%
O=C(O)c1ccc2c(c1)nc(NCCc1cccc(F)c1)c1ccncc12	DYRK1B	enzyme activity, inhibitor, radiometric	–	1 µM	remaining activity	106%
C=C[C@@]1(C)C=C2CC[C@@H]3[C@](C)(CCC[C@@]3(C)C(=O)O)[C@H]2CC1	PTGS2	enzyme activity, inhibitor	–	0.24 µg/mL	inhibition	0%
C[S+]([O-])c1ccc(-c2nc(-c3ccncc3)c(-c3ccc(F)cc3)[nH]2)cc1 (stereo not shown)	Transcription intermediary factor 1-beta (TRIM28, Homo sapiens, UniProt Q13263)	thermal stability, DSF	–	10 µM	ΔTm	1.43 °C
O=C(O)c1ccc2c(c1)nc(Nc1ccc(Cl)cc1)c1ncncc12	DYRK1B	enzyme activity, inhibitor, radiometric	–	1 µM	remaining activity	80%
CN(C)C1CCN(CC#Cc2nn(C3CCCC3)c3nc(NCc4ccccc4)ncc23)C1 (stereo not shown)	NUAK1	enzyme activity, inhibitor, FRET	–	0.1 µM	inhibition	0%
O=C(O)c1ccc2c(c1)nc(NCCc1ccccc1)c1ncncc12	DYRK3	enzyme activity, inhibitor, radiometric	–	1 µM	remaining activity	25%
COc1cc(/C=C/C(=O)CC(=O)/C=C/c2ccc(O)c(OC)c2)ccc1O	Rho-associated protein kinase 2 (Rock2, Rattus norvegicus, UniProt Q62868)	enzyme activity, inhibitor	–	1 µM	activity vs control	90%
Cn1cc(C(=O)Nc2cccc(C(=O)O)c2)ccc1=O	CREBBP bromodomain	thermal stability, DSF	–	100 µM	ΔTm	1.9 °C
Cc1cc2c(cc1N1C(=O)c3cccc4c(Cl)ccc(c34)C1=O)n(C)c(=O)n2C	BRWD1 BD2	thermal stability, DSF	–	10 µM	ΔTm	-1.4 °C
O=C(NCCCNc1nc(Nc2cccc(CN3CCOCC3)c2)ncc1C1CC1)C1CCC1	Inhibitor of nuclear factor kappa-B kinase subunit epsilon (IKBKE, Homo sapiens, UniProt Q14164)	enzyme activity, inhibitor, radiometric	–	1 µM	remaining activity	4%
O=C(O)c1ccc2c(c1)nc(Nc1ccc(F)c(Cl)c1)c1ccncc12	DYRK1B	enzyme activity, inhibitor, radiometric	–	1 µM	remaining activity	22%
COC(=O)c1ccc(O)cc1	PTGS2	enzyme activity, inhibitor	–	0.49 µg/mL	inhibition	0%
N#Cc1cccc(Nc2nc3cc(C(=O)O)ccc3c3cnccc23)c1	DYRK3	enzyme activity, inhibitor, radiometric	–	1 µM	remaining activity	0%
COc1ccc(-c2cc(=O)c3c(O)cc(O[C@@H]4O[C@H](CO)[C@@H](O)[C@H](O)[C@H]4O)cc3o2)cc1O	PTGS2	enzyme activity, inhibitor	–	31.25 µg/mL	inhibition	100%
Cc1cnc(Nc2ccc(OCCN3CCCC3)cc2)nc1Nc1cccc(S(=O)(=O)NC(C)(C)C)c1	Bromodomain testis-specific protein, BD2 (BRDT, Homo sapiens, UniProt Q58F21)	thermal stability, DSF	–	10 µM	ΔTm	2.69 °C
NS(=O)(=O)c1ccc(CNc2nc(Nc3cccc(NC(=O)N4CCCC4)c3)ncc2Br)cc1	NUAK1	enzyme activity, inhibitor, radiometric	–	1 µM	remaining activity	11%
NS(=O)(=O)c1ccc(Nc2nc(-c3ccc(F)cc3)c3ccccc3n2)cc1	BRWD1 BD2	binding, competition with immobilised ligand	–	1 µM	remaining binding	88%
Cc1ccc(C(=O)Nc2ccc(CN3CCN(C)CC3)c(C(F)(F)F)c2)cc1C#Cc1cnc2cccnn12	Cyclin-dependent kinase-like 5 (CDKL5, Homo sapiens, UniProt O76039)	enzyme activity	–	23.5 nM	remaining activity	100%
O=C(O)c1ccc2c(c1)nc(Nc1ccccc1)c1ccncc12	DYRK3	enzyme activity, inhibitor, radiometric	–	1 µM	remaining activity	7%
Oc1ccc(-c2nc(-c3ccncc3)c(-c3ccc(F)cc3)[nH]2)cc1	BRWD1 BD2	thermal stability, DSF	–	10 µM	ΔTm	-0.73 °C
O=C(O)c1ccc2c(c1)nc(Nc1ccc3ccccc3c1)c1ccncc12	DYRK3	enzyme activity, inhibitor, radiometric	–	1 µM	remaining activity	4%
O=c1cc(-c2ccc(O)cc2)oc2cc(O)cc(O)c12	PTGS2	enzyme activity, inhibitor	–	0.12 µg/mL	inhibition	3.07%
Cn1nnc2ccc(NC(=O)c3cccc(C(=O)O)c3)cc21	CREBBP bromodomain	thermal stability, DSF	–	100 µM	ΔTm	2 °C
O=C(O)c1ccc(O)cc1	PTGS2	enzyme activity, inhibitor	–	1.95 µg/mL	inhibition	41.7%
O=C(O)c1ccc2c(c1)nc(NCCc1cccc(Cl)c1)c1ccncc12	DYRK3	enzyme activity, inhibitor, radiometric	–	1 µM	remaining activity	5%
O=c1cc(-c2ccc(O)c(O)c2)oc2cc(O)cc(O)c12	PTGS2	enzyme activity, inhibitor	–	0.12 µg/mL	inhibition	21.6%
CCN1CCN(Cc2ccc(NC(=O)c3ccc(C)c(Oc4ccnc5[nH]ccc45)c3)cc2C(F)(F)F)CC1	Microtubule-associated serine/threonine-protein kinase 3 (MAST3, Homo sapiens, UniProt O60307)	target engagement in cells, inhibitor, chemoproteomics	Huh-7	1 µM	inhibition	-11.3%
